Data reported in ChEMBL document CHEMBL4834477, “Synthesis and biological evaluation of novel purinyl quinazolinone derivatives as PI3Kδ-specific inhibitors for the treatment of hematologic malignancies” (Bioorg Med Chem, 2021).
Active and inactive are the calls of the source. The calls are words filed in the database; no cut-off is given here.

How the values were obtained:
SU-DHL-5 = test: Antiproliferative activity against human SU-DHL-5 cells assessed as cell viability at 10 uM by CellTiter-Glo luminescent cell viability assay (reference value: 100%); type: functional; details: read-out: Activity
[1] = target: PI3-kinase p110-alpha/p85-alpha (Homo sapiens, UniProt P42336); test: Inhibition of recombinant human full length N-terminal His-tagged p110alpha/p85alpha expressed in baculovirus expression system measured after 60 mins in presence of ATP by ATP-competitive binding assay
Outline: (§1)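 SelectScreen ATP-competitive assay using 10-point titration with 1 μM top final compound concentration. Kinase, substrate and ATP mixed in 30 mM HEPES buffer and reacted 60 min. IC50 taken as the mean of three independent experiments.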

[2] = target: Phosphatidylinositol 4,5-bisphosphate 3-kinase catalytic subunit beta isoform (Homo sapiens, UniProt P42338); test: Inhibition of recombinant human full length His-tagged p110beta expressed in baculovirus expression system measured after 60 mins in presence of ATP by ATP-competitive binding assay; outline: as §1
[3] = target: PI3-kinase p110-delta/p85-alpha (Homo sapiens, UniProt O00329); test: Inhibition of recombinant human full length His-tagged p110delta/p85alpha expressed in baculovirus expression system measured after 60 mins in presence of ATP by ATP-competitive binding assay; outline: as §1
[4] = target: T1, Phosphatidylinositol 4,5-bisphosphate 3-kinase catalytic subunit delta isoform (Homo sapiens) (UniProt O00329); test: Inhibition of PI3Kdelta in human MOLT-4 cells assessed as inhibition of AKT phosphorylation at Ser473 residue at 1 to 5 uM measured after 3 hrs by western blot assay; type: cell-based; details: dose 1-5 µM
T1 sequence (whole entry): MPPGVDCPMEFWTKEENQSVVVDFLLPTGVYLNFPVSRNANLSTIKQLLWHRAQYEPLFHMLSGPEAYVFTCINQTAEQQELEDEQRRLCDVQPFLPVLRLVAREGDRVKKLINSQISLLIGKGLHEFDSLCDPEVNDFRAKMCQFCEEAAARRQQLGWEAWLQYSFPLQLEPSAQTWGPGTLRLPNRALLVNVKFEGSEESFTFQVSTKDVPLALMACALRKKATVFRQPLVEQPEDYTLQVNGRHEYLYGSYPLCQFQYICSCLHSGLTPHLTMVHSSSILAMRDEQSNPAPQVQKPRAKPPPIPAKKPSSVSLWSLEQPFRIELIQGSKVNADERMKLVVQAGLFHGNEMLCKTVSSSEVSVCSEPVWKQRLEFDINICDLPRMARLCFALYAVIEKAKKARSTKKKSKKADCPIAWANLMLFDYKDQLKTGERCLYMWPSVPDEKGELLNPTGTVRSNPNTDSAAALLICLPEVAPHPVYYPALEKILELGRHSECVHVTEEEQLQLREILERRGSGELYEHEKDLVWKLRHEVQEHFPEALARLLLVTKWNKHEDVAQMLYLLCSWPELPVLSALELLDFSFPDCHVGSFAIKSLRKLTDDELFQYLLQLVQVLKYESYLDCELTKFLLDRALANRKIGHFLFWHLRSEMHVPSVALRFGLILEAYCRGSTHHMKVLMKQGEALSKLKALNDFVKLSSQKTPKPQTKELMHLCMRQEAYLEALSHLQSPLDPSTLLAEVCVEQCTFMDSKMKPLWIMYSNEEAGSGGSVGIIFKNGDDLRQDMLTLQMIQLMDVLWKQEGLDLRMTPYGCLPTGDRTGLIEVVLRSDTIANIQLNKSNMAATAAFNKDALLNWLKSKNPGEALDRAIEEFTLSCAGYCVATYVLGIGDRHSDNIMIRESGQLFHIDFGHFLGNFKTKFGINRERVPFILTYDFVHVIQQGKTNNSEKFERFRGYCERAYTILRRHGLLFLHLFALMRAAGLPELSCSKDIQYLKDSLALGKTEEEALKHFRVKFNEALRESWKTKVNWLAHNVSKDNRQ
Outline: (§2)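 Treatment lasted 3 h: SUDHL-5 at 1 μM, MOLT-4 at 5 μM. Cells washed twice in cold PBS and lysed. Proteins resolved on 10–12% SDS-PAGE and blotted to PVDF. Probed for p-AKT S473, p-AKT T308, p-S6 and p-4E-BP1, with β-actin as loading control.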

[5] = target: T1, Phosphatidylinositol 4,5-bisphosphate 3-kinase catalytic subunit delta isoform (Homo sapiens); test: Inhibition of PI3Kdelta in human SU-DHL-5 cells assessed as inhibition of S6 phosphorylation at 1 to 5 uM measured after 3 hrs by western blot assay; type: cell-based; details: dose 1-5 µM; outline: as §2
[6] = target: T1, Phosphatidylinositol 4,5-bisphosphate 3-kinase catalytic subunit delta isoform (Homo sapiens); test: Inhibition of PI3Kdelta in human MOLT-4 cells assessed as inhibition of S6 phosphorylation at 1 to 5 uM measured after 3 hrs by western blot assay; type: cell-based; details: dose 1-5 µM; outline: as §2
[7] = target: T1, Phosphatidylinositol 4,5-bisphosphate 3-kinase catalytic subunit delta isoform (Homo sapiens); test: Inhibition of PI3Kdelta in human MOLT-4 cells assessed as inhibition of 4EBP1 phosphorylation at 1 to 5 uM measured after 3 hrs by western blot assay; type: cell-based; details: dose 1-5 µM; outline: as §2
SU-DHL10 [8] = test: Induction of apoptosis in human SU-DHL-10 cells assessed as viable cells at 20 uM measured after 24 hrs by AnnexinV-FITC/PI staining based flowcytometry method (reference value: 90%); type: functional; details: read-out: Activity
Outline: (§3)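 Cells exposed to 20 μM compound for 24 h, washed with cold PBS, and stained with Annexin V-FITC and propidium iodide for 15 min at room temperature. Viable, early apoptotic, late apoptotic and necrotic populations quantified by flow cytometry.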

SU-DHL10 [9] = test: Induction of apoptosis in human SU-DHL-10 cells assessed as late apoptotic cells at 20 uM measured after 24 hrs by AnnexinV-FITC/PI staining based flowcytometry method (reference value: 3.48%); type: functional; outline: as §3
MOLT-4 [10] = test: Induction of apoptosis in human MOLT-4 cells assessed as viable cells at 20 uM measured after 24 hrs by AnnexinV-FITC/PI staining based flowcytometry method (reference value: 95.3%); type: functional; details: read-out: Activity; outline: as §3
[11] = Tmax in Sprague-Dawley rat at 3 mg/kg, po measured for 24 hrs by LC-MS/MS analysis; type: ADME, organism-based; details: in vivo
Outline: (§4)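 Sprague-Dawley rats dosed orally at 1 or 3 mg/kg, three animals per group. Blood sampled at 0.25, 0.5, 1, 2, 4, 8 and 24 h post-dose. Plasma separated by centrifugation, extracted and quantified by LC-MS/MS. PK parameters (Cmax, AUClast, Tmax, t1/2) derived by non-compartmental software.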

[12] = AUC (last) in Sprague-Dawley rat at 1 mg/kg, po measured for 24 hrs by LC-MS/MS analysis; type: ADME, organism-based; design: route oral, dose 1 mg/kg, time 24 hrs; details: in vivo; outline: as §4
[13] = Tmax in Sprague-Dawley rat at 1 mg/kg, po measured for 24 hrs by LC-MS/MS analysis; type: ADME, organism-based; details: in vivo; outline: as §4
[14] = Half life in Sprague-Dawley rat at 1 mg/kg, po measured for 24 hrs by LC-MS/MS analysis; type: ADME, organism-based; details: in vivo; outline: as §4
MOLT-4 [15] = test: Antiproliferative activity against human MOLT-4 cells assessed as reduction in cell viability at 20 uM by CellTiter-Glo luminescent cell viability assay relative to idelalisib; type: functional
Outline: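 Cells were seeded at 5x10^4 per well and exposed to the compound at a single concentration: 10 μM for SUDHL-5 and 20 μM for MOLT-4. CellTiter-Glo reagent was added 1:1, mixed for 2 min to lyse the cells, and held 10 min at room temperature before reading luminescence. Readings were background-subtracted and normalized to control wells.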

Sequence of Phosphatidylinositol 4,5-bisphosphate 3-kinase catalytic subunit beta isoform (P42338 whole entry, canonical isoform): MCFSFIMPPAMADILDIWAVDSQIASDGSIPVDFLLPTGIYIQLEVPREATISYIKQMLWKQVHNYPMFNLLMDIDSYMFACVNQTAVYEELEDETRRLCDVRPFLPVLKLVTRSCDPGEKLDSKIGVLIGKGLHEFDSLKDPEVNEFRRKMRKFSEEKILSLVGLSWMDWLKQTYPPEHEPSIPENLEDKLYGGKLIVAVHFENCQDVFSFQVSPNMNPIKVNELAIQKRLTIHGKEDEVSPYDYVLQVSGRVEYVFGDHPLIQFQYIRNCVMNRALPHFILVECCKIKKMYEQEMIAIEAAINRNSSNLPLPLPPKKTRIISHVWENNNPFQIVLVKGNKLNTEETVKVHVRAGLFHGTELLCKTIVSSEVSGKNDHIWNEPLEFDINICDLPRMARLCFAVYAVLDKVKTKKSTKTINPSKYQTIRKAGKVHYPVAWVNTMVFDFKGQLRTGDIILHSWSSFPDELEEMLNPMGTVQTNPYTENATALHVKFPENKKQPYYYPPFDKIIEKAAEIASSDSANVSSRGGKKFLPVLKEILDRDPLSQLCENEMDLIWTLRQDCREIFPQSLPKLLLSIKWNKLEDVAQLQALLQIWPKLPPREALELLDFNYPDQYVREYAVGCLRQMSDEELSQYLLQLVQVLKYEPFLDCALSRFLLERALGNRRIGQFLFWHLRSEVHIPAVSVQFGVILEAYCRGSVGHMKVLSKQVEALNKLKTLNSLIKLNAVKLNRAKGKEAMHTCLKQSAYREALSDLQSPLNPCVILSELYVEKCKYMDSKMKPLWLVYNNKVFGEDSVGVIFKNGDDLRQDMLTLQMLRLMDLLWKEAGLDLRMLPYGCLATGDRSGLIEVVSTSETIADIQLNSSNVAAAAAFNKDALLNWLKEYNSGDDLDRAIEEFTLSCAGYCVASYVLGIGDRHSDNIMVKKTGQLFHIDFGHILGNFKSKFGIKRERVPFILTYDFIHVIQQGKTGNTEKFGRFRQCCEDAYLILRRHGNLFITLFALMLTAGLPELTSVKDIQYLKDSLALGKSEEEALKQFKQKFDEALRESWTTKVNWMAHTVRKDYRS
Sequence of PI3-kinase p110-alpha/p85-alpha (P27986 whole entry): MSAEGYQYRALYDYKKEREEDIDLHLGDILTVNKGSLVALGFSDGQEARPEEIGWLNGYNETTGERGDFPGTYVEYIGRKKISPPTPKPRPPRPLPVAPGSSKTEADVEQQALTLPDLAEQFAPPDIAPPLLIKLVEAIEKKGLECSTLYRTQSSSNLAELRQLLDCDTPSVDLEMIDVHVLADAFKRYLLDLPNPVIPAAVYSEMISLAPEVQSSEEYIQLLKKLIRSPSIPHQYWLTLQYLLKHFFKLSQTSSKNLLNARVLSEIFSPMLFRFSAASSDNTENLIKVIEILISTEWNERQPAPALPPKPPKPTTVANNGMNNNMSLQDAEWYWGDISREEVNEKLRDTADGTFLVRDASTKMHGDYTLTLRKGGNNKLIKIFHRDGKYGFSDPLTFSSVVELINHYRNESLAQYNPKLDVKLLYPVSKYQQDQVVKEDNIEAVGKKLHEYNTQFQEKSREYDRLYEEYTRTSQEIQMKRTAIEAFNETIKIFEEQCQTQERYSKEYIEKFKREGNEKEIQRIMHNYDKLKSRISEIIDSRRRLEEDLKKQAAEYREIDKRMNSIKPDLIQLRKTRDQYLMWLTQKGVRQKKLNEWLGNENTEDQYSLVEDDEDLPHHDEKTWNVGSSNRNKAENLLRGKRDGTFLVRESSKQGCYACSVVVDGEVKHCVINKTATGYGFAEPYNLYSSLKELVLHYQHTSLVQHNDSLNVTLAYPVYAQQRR
Sequence of PI3-kinase p110-alpha/p85-alpha (P42336 whole entry): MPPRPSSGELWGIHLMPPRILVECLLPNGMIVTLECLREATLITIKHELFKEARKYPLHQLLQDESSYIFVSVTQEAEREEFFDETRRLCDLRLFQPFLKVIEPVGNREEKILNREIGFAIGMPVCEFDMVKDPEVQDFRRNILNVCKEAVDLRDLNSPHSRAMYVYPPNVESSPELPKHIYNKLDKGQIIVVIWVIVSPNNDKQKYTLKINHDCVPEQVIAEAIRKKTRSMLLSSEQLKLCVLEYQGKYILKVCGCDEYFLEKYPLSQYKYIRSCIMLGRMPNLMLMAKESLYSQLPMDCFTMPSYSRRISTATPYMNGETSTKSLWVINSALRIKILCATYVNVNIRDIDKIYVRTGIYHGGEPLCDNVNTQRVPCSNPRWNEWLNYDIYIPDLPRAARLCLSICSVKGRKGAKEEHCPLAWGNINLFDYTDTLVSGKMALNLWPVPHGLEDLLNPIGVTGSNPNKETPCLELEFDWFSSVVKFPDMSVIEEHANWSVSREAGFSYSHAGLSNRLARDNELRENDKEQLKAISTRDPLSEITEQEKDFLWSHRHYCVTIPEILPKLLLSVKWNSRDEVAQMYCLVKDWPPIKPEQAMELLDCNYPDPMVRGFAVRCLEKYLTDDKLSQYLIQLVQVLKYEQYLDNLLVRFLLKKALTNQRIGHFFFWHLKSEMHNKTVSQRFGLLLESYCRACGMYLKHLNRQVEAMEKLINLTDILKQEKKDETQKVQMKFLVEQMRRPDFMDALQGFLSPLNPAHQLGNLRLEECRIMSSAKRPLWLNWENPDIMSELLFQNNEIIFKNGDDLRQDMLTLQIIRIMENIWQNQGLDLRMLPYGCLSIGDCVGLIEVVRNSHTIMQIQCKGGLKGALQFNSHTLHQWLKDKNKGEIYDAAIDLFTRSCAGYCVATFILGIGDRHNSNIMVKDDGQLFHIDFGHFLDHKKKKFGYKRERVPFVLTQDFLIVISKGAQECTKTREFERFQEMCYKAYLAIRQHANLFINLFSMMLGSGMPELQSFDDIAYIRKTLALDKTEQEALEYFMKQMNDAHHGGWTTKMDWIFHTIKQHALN
Sequence of PI3-kinase p110-delta/p85-alpha (P27986 whole entry, one chain of several, canonical isoform): as the sequence (P27986 whole entry) above

SMILES | viability at 10 µM (SU-DHL-5) [%] | IC50 [1] [nM] | IC50 [2] [nM] | IC50 [3] [nM] | inhibition [4] | inhibition [5] | inhibition [6] | inhibition [7] | viability at 20 µM (SU-DHL10 [8]) [%] | Activity (SU-DHL10 [9]) [%] | viability at 20 µM (MOLT-4 [10]) [%] | Tmax [11] [min] | AUC(0-t) at 24 h [12] [ng·h/mL] | Tmax [13] [min] | half-life [14] [min] | fold change (FC) (MOLT-4 [15])
O=c1c2c(F)cccc2nc([C@@H](Nc2ncnc3nc[nH]c23)C2CC2)n1-c1ccccc1 | 34.8 | 222 | 199 | 0.39 | Active | Active | Active | Active | 19.7 | 24.2 | 49.5 | 60 | 81 | 30 | 612 | 
Cc1cccc2nc([C@@H](Nc3ncnc4nc[nH]c34)C3CC3)n(-c3ccccc3)c(=O)c12 | 20.2 |  |  |  | Active | Active | Active | Active | 15 | 45.9 | 41 | 30 |  |  |  | 5
